The test system of assay [1] is Streptococcus suis. Briefly: Inhibition of Streptococcus suis 628 binding to pigeon ovomucoid by surface plasmon resonance assay. Type of assay: functional, organism-based. The method, boiled down: (§1)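 SPR competition format. S. suis was cultured in THY broth at 37 °C without shaking. Bacteria were incubated 5 min with inhibitor dilutions in HBS-P buffer, then injected over the sensor chip. The surface was regenerated with 10 mM NaOH between injections. Data from repeated experiments were normalized 0–100 to build inhibition curves. Line 7 expresses potency relative to the monovalent reference.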

In assay [2] the test system is Streptococcus suis. Briefly: Relative potency against Streptococcus suis 836 mediated hemagglutinination of human erythrocytes measured as IC50 for monovalent galobiose compound to the multivalent compound. Type of assay: functional. In a few lines: (§2)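 Hemagglutination MIC read-out. Bacteria (THY broth, 37 °C, static) were preincubated 5 min at room temperature with twofold inhibitor dilutions. Sialidase-treated 5% human erythrocytes were added and agglutination was scored visually after 1 h on ice. Potency is expressed relative to the monovalent reference galabioside.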

For assay [3], the system named is Streptococcus suis. Nature of the assay: Inhibition of Streptococcus suis 836 mediated hemagglutinination of human erythrocytes. Type of assay: functional. The method, boiled down:
(§3)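 S. suis grown in THY broth at 37 °C without shaking. Twofold dilutions of galabiose compound were preincubated with equal volumes of bacteria for 5 min at room temperature. Then 5% sialidase-treated human erythrocytes were added. After 1 h on ice, agglutination was scored visually. MIC was taken as the lowest concentration giving complete inhibition.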

Assay [4] relates to Streptococcus suis. Nature of the assay: Inhibition of Streptococcus suis 628 mediated hemagglutinination of human erythrocytes. Format: functional. In a few lines: as §3
Assay [5] relates to Streptococcus suis. Nature of the assay: Relative potency for against treptococcus suis 628 binding to pigeon ovomucoid by surface plasmon resonance assay measured as IC50 for monovalent galobiose compound to the multivalent compound. Type of assay: functional. The method, boiled down:
as §1
In general terms: In SPR one partner is held on a chip, and binding of the other changes the refractive index at the surface.

Assay [6] has as its system Streptococcus suis. Nature of the assay: Relative potency against Streptococcus suis 628 mediated hemagglutinination of human erythrocytes measured as IC50 for monovalent galobiose compound to the multivalent compound. Format: functional. The method, boiled down:
as §2

Assay [7] deals with Streptococcus suis. Briefly: Inhibition of Streptococcus suis 628 binding to pigeon ovomucoid by ELISA. Format: functional, organism-based. Background: An ELISA detects its analyte on a solid surface through an enzyme-linked reagent.

Converted amounts (≈) assume the structure as drawn.

The IC50 is the midpoint of a concentration-inhibition curve. Low values mean higher potency, high ones lower potency. The term MIC denotes the lowest concentration that inhibits growth of the organism. A high value points to a need for much substance.

`COC(=O)c1cc(OCCNC(=O)COCC(=O)NCCCO[C@@H]2O[C@H](CO)[C@H](O[C@H]3O[C@H](CO)[C@H](O)[C@H](O)[C@H]3O)[C@H](O)[C@H]2O)cc(OCCNC(=O)COCC(=O)NCCCO[C@@H]2O[C@H](CO)[C@H](O[C@H]3O[C@H](CO)[C@H](O)[C@H](O)[C@H]3O)[C@H](O)[C@H]2O)c1` registered a 50% inhibitory concentration (IC50) in assay [1] of 0.235 µM. Further, the “Ratio IC50” value in assay [2] worked out at 22; in assay [5], 8; in assay [6], 150. Moreover, the minimal inhibitory concentration (MIC) is 0.07 µM (≈ 0.0874 µg/mL) in assay [3] and 0.006 µM (≈ 0.0075 µg/mL) in assay [4].
For `O=C(COCC(=O)NCCCO[C@@H]1O[C@H](CO)[C@H](O[C@H]2O[C@H](CO)[C@H](O)[C@H](O)[C@H]2O)[C@H](O)[C@H]1O)NCC#Cc1ccc(C#CCNC(=O)COCC(=O)NCCCO[C@@H]2O[C@H](CO)[C@H](O[C@H]3O[C@H](CO)[C@H](O)[C@H](O)[C@H]3O)[C@H](O)[C@H]2O)cc1`, the IC50 in assay [1] turned out to be 0.309 µM. Besides, the “Ratio IC50” value in assay [2] amounted to 18; in assay [5] it was 6; in assay [6] it was 128. The minimal inhibitory concentration (MIC) in assay [3] stood at 0.09 µM (≈ 0.106 µg/mL); in assay [4], 0.007 µM (≈ 0.00825 µg/mL).
For `COC(=O)c1cc(OCCNC(=O)c2cc(OCCNC(=O)COCC(=O)NCCCO[C@@H]3O[C@H](CO)[C@H](O[C@H]4O[C@H](CO)[C@H](O)[C@H](O)[C@H]4O)[C@H](O)[C@H]3O)cc(OCCNC(=O)COCC(=O)NCCCO[C@@H]3O[C@H](CO)[C@H](O[C@H]4O[C@H](CO)[C@H](O)[C@H](O)[C@H]4O)[C@H](O)[C@H]3O)c2)cc(OCCNC(=O)c2cc(OCCNC(=O)COCC(=O)NCCCO[C@@H]3O[C@H](CO)[C@H](O[C@H]4O[C@H](CO)[C@H](O)[C@H](O)[C@H]4O)[C@H](O)[C@H]3O)cc(OCCNC(=O)COCC(=O)NCCCO[C@@H]3O[C@H](CO)[C@H](O[C@H]4O[C@H](CO)[C@H](O)[C@H](O)[C@H]4O)[C@H](O)[C@H]3O)c2)c1`, the half-maximal inhibitory concentration (IC50) in assay [1] was found to be 0.007 µM. For the same compound, the “Ratio IC50” value in assay [2] was found to be 40; in assay [5], 256; in assay [6] it was 450. Moreover, the minimal inhibitory concentration (MIC) in assay [3] was found to be 0.04 µM (≈ 0.108 µg/mL); in assay [4], 0.002 µM (≈ 0.00538 µg/mL).
For `COC(=O)c1cccc(OCCNC(=O)COCC(=O)NCCCO[C@@H]2O[C@H](CO)[C@H](O[C@H]3O[C@H](CO)[C@H](O)[C@H](O)[C@H]3O)[C@H](O)[C@H]2O)c1`, the results for the IC50 in assay [7] and in assay [1] were 45 µM and 1.8 µM, respectively. Besides, the figures for the minimal inhibitory concentration (MIC) in assay [3] and in assay [4] were 1.6 µM (≈ 1.11 µg/mL) and 0.9 µM (≈ 0.623 µg/mL), respectively.
For `O=C(CCN(CCNC(=O)CCN(CCC(=O)NCCN(CCC(=O)NCCNC(=O)COCC(=O)NCCCO[C@@H]1O[C@H](CO)[C@H](O[C@H]2O[C@H](CO)[C@H](O)[C@H](O)[C@H]2O)[C@H](O)[C@H]1O)CCC(=O)NCCNC(=O)COCC(=O)NCCCO[C@@H]1O[C@H](CO)[C@H](O[C@H]2O[C@H](CO)[C@H](O)[C@H](O)[C@H]2O)[C@H](O)[C@H]1O)CCN(CCC(=O)NCCN(CCC(=O)NCCNC(=O)COCC(=O)NCCCO[C@@H]1O[C@H](CO)[C@H](O[C@H]2O[C@H](CO)[C@H](O)[C@H](O)[C@H]2O)[C@H](O)[C@H]1O)CCC(=O)NCCNC(=O)COCC(=O)NCCCO[C@@H]1O[C@H](CO)[C@H](O[C@H]2O[C@H](CO)[C@H](O)[C@H](O)[C@H]2O)[C@H](O)[C@H]1O)CCC(=O)NCCN(CCC(=O)NCCNC(=O)COCC(=O)NCCCO[C@@H]1O[C@H](CO)[C@H](O[C@H]2O[C@H](CO)[C@H](O)[C@H](O)[C@H]2O)[C@H](O)[C@H]1O)CCC(=O)NCCNC(=O)COCC(=O)NCCCO[C@@H]1O[C@H](CO)[C@H](O[C@H]2O[C@H](CO)[C@H](O)[C@H](O)[C@H]2O)[C@H](O)[C@H]1O)CCC(=O)NCCNC(=O)COCC(=O)NCCCO[C@@H]1O[C@H](CO)[C@H](O[C@H]2O[C@H](CO)[C@H](O)[C@H](O)[C@H]2O)[C@H](O)[C@H]1O)NCCNC(=O)COCC(=O)NCCCO[C@@H]1O[C@H](CO)[C@H](O[C@H]2O[C@H](CO)[C@H](O)[C@H](O)[C@H]2O)[C@H](O)[C@H]1O`, in assay [1], the IC50 is 0.007 µM. The results for the “Ratio IC50” value in assay [2], in assay [5] and in assay [6] were 800, 256 and 3000, respectively. Also, the figures for the minimal inhibitory concentration (MIC) in assay [3] and in assay [4] were 0.002 µM (≈ 0.0108 µg/mL) and 0.0003 µM (≈ 0.00162 µg/mL), respectively.
For the compound `COC(=O)c1cc(OCCNC(=O)COCC(=O)NCCCOCCOCCOCCCNC(=O)COCC(=O)NCCCO[C@@H]2O[C@H](CO)[C@H](O[C@H]3O[C@H](CO)[C@H](O)[C@H](O)[C@H]3O)[C@H](O)[C@H]2O)cc(OCCNC(=O)COCC(=O)NCCCOCCOCCOCCCNC(=O)COCC(=O)NCCCO[C@@H]2O[C@H](CO)[C@H](O[C@H]3O[C@H](CO)[C@H](O)[C@H](O)[C@H]3O)[C@H](O)[C@H]2O)c1`, the 50% inhibitory concentration (IC50) in assay [1] amounted to 0.156 µM. Besides, the “Ratio IC50” value in assay [2] is recorded as 16; in assay [5], 12; in assay [6], 100. Moreover, the MIC in assay [3] was determined as 0.1 µM (≈ 0.189 µg/mL); in assay [4], 0.009 µM (≈ 0.017 µg/mL).
As for `O=C(COCC(=O)NCCCO[C@@H]1O[C@H](CO)[C@H](O[C@H]2O[C@H](CO)[C@H](O)[C@H](O)[C@H]2O)[C@H](O)[C@H]1O)NCC#Cc1cccc(C#CCNC(=O)COCC(=O)NCCCO[C@@H]2O[C@H](CO)[C@H](O[C@H]3O[C@H](CO)[C@H](O)[C@H](O)[C@H]3O)[C@H](O)[C@H]2O)c1`, the half-maximal inhibitory concentration (IC50) in assay [1] is 0.293 µM. In addition, the “Ratio IC50” value is 32 in assay [2], 6 in assay [5] and 225 in assay [6]. In addition, the minimal inhibitory concentration (MIC) in assay [3] came out at 0.05 µM (≈ 0.059 µg/mL); in assay [4], 0.004 µM (≈ 0.00472 µg/mL).

Values taken from ChEMBL document CHEMBL1149276, “Inhibition of Streptococcus suis adhesion by dendritic galabiose compounds at low nanomolar concentration” (J Med Chem, 2004).
